Screening results as filed in PubChem.
Rows were chosen to be rich in hits. Some 9.2% of all compounds tested hit in one or more screens of this group.
HUVEC inhibit: blocks proliferation of human endothelial cells. AID 648. HUVEC proliferation, CellTiter-Glo luminescence, 72 h; active compounds read low. viability, % at 10 µM (by protocol). hit rate 1.1% among 86,000;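 active = viability at or below 30%; inactive = viability above 30%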
H69AR inhibit: growth inhibitors of human H69AR lung tumor cells | H69AR lung tumor viability, ATP luminescence, 72 h; active compounds read low | viability, % at 10 µM | hit rate 6% among 85,000;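 active = viability at or below 40%; inactive = viability above 40%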;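 also: multidrug resistant small cell line overexpressing MRP-1 efflux transporter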
ERa coact pot: enhances coactivator binding to human estrogen receptor alpha. hit rate 1.3% among 86,000. coactivator binding (% of control), % at 25.6 µM. AID 639. TR-FRET ERalpha-LBD/SRC-Cy5 coactivator binding, 2 h; 100 = basal binding, no effect; in the data active = activity above about 200%;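 also: binding measured in presence of low estradiol as agonist stimulus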
Target sequence (P03372 whole entry, looked up, the tested form may be a part): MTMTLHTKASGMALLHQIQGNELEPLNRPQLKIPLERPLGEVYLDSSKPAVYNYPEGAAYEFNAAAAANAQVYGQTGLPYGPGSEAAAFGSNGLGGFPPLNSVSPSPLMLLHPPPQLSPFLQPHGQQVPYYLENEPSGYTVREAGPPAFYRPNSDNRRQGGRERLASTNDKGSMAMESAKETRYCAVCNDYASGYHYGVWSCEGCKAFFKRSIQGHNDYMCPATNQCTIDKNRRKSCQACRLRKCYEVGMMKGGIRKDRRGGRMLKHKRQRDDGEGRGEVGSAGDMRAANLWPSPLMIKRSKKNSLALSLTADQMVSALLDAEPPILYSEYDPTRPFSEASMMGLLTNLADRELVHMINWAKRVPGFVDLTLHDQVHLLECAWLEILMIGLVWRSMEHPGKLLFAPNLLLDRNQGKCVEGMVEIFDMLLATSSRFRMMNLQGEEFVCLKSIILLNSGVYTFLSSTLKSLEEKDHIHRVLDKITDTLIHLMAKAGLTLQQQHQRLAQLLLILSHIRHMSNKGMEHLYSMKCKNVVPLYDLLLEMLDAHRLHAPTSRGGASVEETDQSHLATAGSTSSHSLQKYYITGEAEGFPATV
Lung fibro prol: blocks proliferation of human lung fibroblasts; LL 47 human lung fibroblast viability, ATP luminescence; active compounds read low; viability, % at 10 µM; hit rate 1.1% among 85,000;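 active = viability at or below 50% in the single dose screen; inactive = viability above 50%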;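 also: compound exposure lasted 72 h before the ATP readout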
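Test system: LL 47 human lung fibroblasts / Incubation: 72 h compound exposure at 37 °C after overnight plating / Technique: luminescent ATP detection, CellTiter-Glo / Compound dosing: 0.1% DMSO in all compound wells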
ERb coact inh: blocks coactivator binding to human estrogen receptor beta. Q92731. TR-FRET ER-beta LBD / SRC1-Cy5 peptide binding; receptor agonist-loaded with 1 µM estradiol. inhibition, % at 25.6 µM. hit rate 1.3% among 86,000. AID 633;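 active = compounds whose percent inhibition of the receptor-coactivator binding signal exceeds about 50% in the single-dose screen, limit read from the data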
ERa SRC1 inh: ER-alpha (human) coactivator binding inhibition; P03372; TR-FRET ER-alpha LBD / SRC-1 peptide, estradiol-bound; inhibition, % at 25.6 µM; hit rate 1.7% among 86,000; AID 629; in the data active = inhibition above about 50%
Of the large screens only hits and unclear results are named; the others gave an inactive call; [ ] = remark or other dose.

Cc1cc2nc(C)n(CCCNC(=O)Nc3cccc4ccccc34)c2cc1C	ERa SRC1 inh 50.7[fluorescence artefact?]
Cc1cc(NCCCN2CCOCC2)n2ncc(-c3ccc(Cl)cc3)c2n1	H69AR inhibit 24, Lung fibro prol 46
CCOC(=O)N1CCC(NC(=O)C2CCN(S(=O)(=O)N3CCC(C)CC3)CC2)CC1	none
CC(C)C1O/C(=N/C(=O)Nc2ccc(Cl)c(Cl)c2)NC1=O (configuration not stated)	H69AR inhibit 11.5
CC1(C)Cc2c(c(-c3ccco3)[nH]c(=O)c2C#N)CS1	ERb coact inh 62.0[fluorescence artefact?]
COc1ccc(S(=O)(=O)N2N=C(C)Oc3ccccc3C2=O)cc1	H69AR inhibit 16, Lung fibro prol 47
COC(=O)c1oc2nc(C)cc(C)c2c1N	ERa SRC1 inh 57[fluorescence artefact?]
Cc1nc(N2CCCC2)c2nnn(Cc3ccccc3Cl)c2n1	none
O=C1CC(N2CCC(O)(c3ccc(Cl)cc3)CC2)C(=O)N1Cc1ccc(N2CCCC2=O)cc1 (configuration not stated)	none
CCn1c(SCCC(=O)Nc2ccccc2)nnc1-c1ccc(OC)cc1	none
O=C(c1ccc2c(=O)n(Cc3ccc4c(c3)OCO4)c(=S)[nH]c2c1)N1CCCCC1	H69AR inhibit 35
CCOc1cc2[nH]c(=S)n(CCCN3CCN(C)CC3)c(=O)c2cc1OCC	none
CC(=O)Nc1cc2c(cc1C(=O)c1ccccc1)OCCO2	ERb coact inh 62.9
Cc1cc(NC(=O)CSc2nnc(-c3ccncc3)n2N)ccc1Br	none
COc1cccc(-c2nnc(NC(=O)c3ccc(S(=O)(=O)N4CCOCC4)cc3)o2)c1	HUVEC inhibit 15, H69AR inhibit 20
Cc1ccc(-c2nnc3ccc(SCC(=O)N4CCCCC4)nn23)cc1	none
COc1ccccc1NS(=O)(=O)c1ccc(NC(C)=O)cc1	none
COC(=O)c1cc(OC)c(OC)cc1NC(=O)Nc1ccc(OC)cc1OC	none
CN(/N=C/c1cccnc1)c1cnn(-c2ccc(F)c(Cl)c2)c(=O)c1Cl	ERa SRC1 inh 61.2
CC(C)(CO)NCc1ccccc1OCC(=O)Nc1ccccc1	none
C/C(N)=C(/C#N)C(=O)CSc1nnc(NC(C)C)s1	ERb coact inh 99[fluorescence artefact?], ERa SRC1 inh 97[fluorescence artefact?]
Cc1cc2ncn(S(=O)(=O)c3ccc(S(=O)(=O)N4CCCCCC4)cc3)c2cc1C	H69AR inhibit 35
Cc1ccc(O)c(-c2cc(C(F)(F)C(F)F)[nH]n2)c1	none
c1ccc(CNc2ncnc3c2cnn3-c2ccccc2)cc1	H69AR inhibit 25.9
Cc1ccc(Sc2oc(/C=N/n3cnnc3)cc2Br)cc1	H69AR inhibit 23
COc1ccc(OC)c(S(=O)(=O)Nc2cccnc2)c1	none
Cc1nc2c(Br)c3nc(C(F)(F)F)[nH]c3c(Br)c2[nH]1	ERb coact inh 74[fluorescence artefact?]
Cc1cccc(N2CSC3=C(C#N)C(c4ccc(C)o4)CC(=O)N3C2)c1 (configuration not stated)	ERb coact inh 68[fluorescence artefact?], ERa SRC1 inh 83
OCCN1CCN(Cc2cccc(Oc3ccc(Cl)cc3)c2)CC1	none
COc1cc(N=c2ssnc2Cl)cc(OC)c1OC	H69AR inhibit 1.7, Lung fibro prol 47
COc1cc(C2C(C#N)=C(N)Oc3cc(C)n(CC4CCCO4)c(=O)c32)cc2c1OCO2 (configuration not stated)	none
CCOC(=O)c1ccc(CNC(=O)c2n[nH]c(=O)c3ccccc23)o1	none
COC(=O)c1cccc(NC(=O)CSc2nnc(C)n2Cc2ccccc2)c1	none
CC(C)OC(=O)CSc1nc2cc3c(cc2cc1C#N)OCO3	none
COc1ccc2c(c1)OCC1=C2CCC2(C)C(=O)CC=C12 (configuration not stated)	H69AR inhibit 10.9
CSc1nc2ccccc2n1Cc1c(Cl)cccc1Cl	H69AR inhibit 36
O=C(N/N=C/c1ccc(O)c(O)c1)c1ccc(CSc2cccc3cccnc23)cc1	H69AR inhibit 39.9
COCCn1c(SCC(=O)Nc2ccc(Cl)cn2)nc2ccccc21	none
Cc1ccc(-c2nnc(CSc3nc4cc5c(cc4cc3C)OCO5)o2)cc1	ERa coact pot 206.2[fluorescence artefact?], ERb coact inh 60.5, ERa SRC1 inh 76.9[fluorescence artefact?]
Cc1nc(NC2=NCN(Cc3cccnc3)CN2)nc2c(C)cccc12	H69AR inhibit 37
COC(=O)C(NC(C)=O)(Nc1nc2c(C)cc(C)cc2s1)C(F)(F)F (configuration not stated)	H69AR inhibit 26
Cc1noc(C)c1COC(=O)C1(c2cccc(F)c2)CCCC1	none
Cc1ccc(CN2C(=O)CCC2C(=O)NCCN(CC(C)C)CC(C)C)cc1 (configuration not stated)	none
O=C(Cc1sc(-c2ccccc2Cl)nc1-c1ccccc1)Nc1ccc(F)cc1	H69AR inhibit 11, Lung fibro prol 45
N=C1C(c2nc3ccccc3[nH]2)=C(O)CN1c1ccccc1	H69AR inhibit 32.5
CC(=O)c1cccc(NC(=O)Nc2ccc3c(c2)N(C)C(=O)CS3)c1	H69AR inhibit 24.0
COc1ccc(C2c3c(ncn(CCN4CCOCC4)c3=N)Oc3ccc4ccccc4c32)cc1 (configuration not stated)	HUVEC inhibit 29.0, H69AR inhibit 1.3
CC(=O)N1CCN(C2=Nc3cccc4cccc2c34)CC1	none
Cc1nn(Cc2ccc(F)cc2)c(C)c1NC(=O)c1cc(-c2ccc3c(c2)OCO3)on1	none
Cc1ccc(S(=O)(=O)C2(C(=O)N3CCCCCC3)CC2)cc1	ERb coact inh 80[fluorescence artefact?]
CCCCC(=O)Nc1ccc(NC(=O)CC)cc1OC	none
Cn1c(C(=O)NCc2cccs2)cc2c(=O)n(C)c3ccccc3c21	H69AR inhibit 39.8, ERa coact pot 512.8[fluorescence artefact?]
Cc1ccccc1C(=O)Nc1cccc(NC(=O)c2ccc(-c3ccc(Br)cc3)o2)c1	H69AR inhibit 22, ERa SRC1 inh 79[fluorescence artefact?]
O=C(NCc1ccccn1)c1c(O)c2cccc3c2n(c1=O)CC3	none
Cc1ccc(NC(=O)c2ccccc2O)cc1	none
CCCCCCCC(=O)OCC(=O)[C@@]1(O)CC[C@H]2[C@@H]3CCC4=CC(=O)CC[C@]4(C)[C@H]3[C@@H](O)C[C@@]21C	none
COc1ccc(-c2nnc(SCC(=O)N3CCCc4ccccc43)o2)cc1OC	H69AR inhibit 37
COc1ccc(-c2nn(C)c3sc(C(=O)NCc4ccco4)cc23)cc1OC	ERb coact inh 59[fluorescence artefact?], ERa SRC1 inh 80[fluorescence artefact?]
Cc1ccc2oc3c(c(=O)c2c1)C(c1cccc(O)c1)N(c1ccccn1)C3=O (configuration not stated)	none
Cc1ccc(NC(=O)C2=C(O)CCn3c2nc2ccccc23)cc1	H69AR inhibit 26.0
c1ccc2oc(-c3ccc(Nc4nc(N5CCCCC5)nc(N5CCOCC5)n4)cc3)nc2c1	none
